Assay results taken from ChEMBL document CHEMBL1255440, “An antimicrobial peptide that targets DNA repair intermediates in vitro inhibits Salmonella growth within murine macrophages” (Antimicrob Agents Chemother, 2010).

Legend:
[1] = tested on: Salmonella typhimurium; assay: Antibacterial activity against 10 MOI Salmonella enterica subsp. enterica serovar Typhimurium G785 transfected with SOS-inducible beta-galactosidase reporter infected in mouse J774A1 cells assessed as bacterial number at 150 uM after 4 hrs postinfection; type: functional, J774.A1
Method in brief: (§1)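 J774A.1 cells infected at MOI 10 with sulA promoter-lacZ reporter strain G785 using the gentamicin-protection protocol, treated with peptide (DMSO vehicle controls) plus 15 μg/ml gentamicin for 4 or 24 h. Released bacteria were plated for colony counts in parallel, and were incubated with 33 μM C12FDG (with 0.2 mM EDTA) in LB for 2 h at 37°C. Flow cytometry gave % fluorescein-positive among LPS-antibody-positive particles; Wilcoxon exact test.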

[2] = Cytotoxicity against mouse J774A1 cells assessed as reduction in metabolic activity at 100 uM after 24 hrs by MTT assay; type: ADME, cell-based, J774.A1; conditions: read-out: INH
Method in brief: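 Cells seeded at 40,000/well in 96-well plates, overnight 37°C 5% CO2, then treated 24 h in fresh DMEM. MTT (4 mg/ml stock in PBS) added for up to 3 h. Formazan solubilized overnight at 37°C in SDS/dimethylformamide/acid lysis buffer, OD read at 575 nm. Paired t tests.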

[3] = tested on: J774.A1; assay: Drug uptake in mouse J774A1 cells assessed as dimer to monomer peptide ratio at 100 uM after 5 hrs at 4 degC by HPLC analysis; type: ADME, cell-based; conditions: j774.a1, 5 h
Method in brief: (§2)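 J774A.1 cells were incubated with unlabeled peptide for 5 or 24 h at 37°C or 4°C, washed in ice-cold PBS and lysed with NP-40 buffer. Lysates were run on reverse-phase HPLC with an acetonitrile/0.1% TFA gradient and A280 fractions. Monomer (~17.5 min) and dimer (~17.75 min) peak areas were compared against a standard curve. Intracellular mM was calculated using 300,000 cells and 1 pl/cell, with concentration expressed as monomer mass.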

[4] = tested on: Salmonella typhimurium; assay: Antibacterial activity against 1 MOI Salmonella enterica subsp. enterica serovar Typhimurium infected in mouse J774A1 cells assessed as fold reduction in bacterial growth at 100 uM after 24 hrs; type: functional, J774.A1
Method in brief: (§3)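 J774A.1 cells or thioglycolate-elicited BALB/c peritoneal macrophages seeded at 200,000/well, overnight 37°C 5% CO2; infected with GFP strain SDT1416, 1 h invasion, washed, 1 h in DMEM with 15 μg/ml gentamicin. Then fresh DMEM plus 15 μg/ml gentamicin with or without peptide (DMSO vehicle) for 24 h at 37°C; macrophages lysed with 1% Triton X-100, plated on LB agar for CFU.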

[5] = tested on: Salmonella typhimurium; assay: Antibacterial activity against 1 MOI Salmonella enterica subsp. enterica serovar Typhimurium infected in mouse J774A1 cells assessed as reduction in bacterial growth at 100 uM after 24 hrs; type: functional, J774.A1; parameters: scale not given: the % may be the effect or the level left; method in brief: as §3
[6] = tested on: J774.A1; assay: Cytotoxicity against mouse J774A1 cells assessed as dead cells at 50 uM by propidium iodide assay; type: cell-based; conditions: j774.a1, 50 µM
Method in brief: (§4)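 Cells seeded at 300,000/well and allowed to adhere, then given fresh DMEM with or without peptide for 24 h. Cells trypsinized, stained with a mammalian Live/Dead viability/cytotoxicity kit and analyzed by flow cytometry. Wilcoxon exact test.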

[7] = tested on: Salmonella typhimurium; assay: Antibacterial activity against 10 MOI Salmonella enterica subsp. enterica serovar Typhimurium G785 transfected with SOS-inducible beta-galactosidase reporter infected in mouse J774A1 cells assessed as SOS induction at 150 uM after 24 hrs postinfection; type: functional, J774.A1; method in brief: as §1
[8] = tested on: Salmonella typhimurium; assay: Antibacterial activity against 1 MOI Salmonella enterica subsp. enterica serovar Typhimurium infected in mouse peritoneal macrophages assessed as reduction in bacterial growth after 24 hrs; type: functional, organism-based; method in brief: as §3
[9] = Drug uptake in mouse peritoneal macrophages assessed as total peptide concentration at 150 uM after 24 hrs at 37 degC by HPLC analysis; type: ADME, cell-based; conditions: peritoneal macrophage cell
Method in brief: (§5)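 Macrophages were elicited in 8–12-week-old female BALB/c mice with 4% thioglycolate i.p. and harvested by lavage 4 days later. Cells were seeded at 300,000 per well for 24 h, then given unlabeled peptide in DMEM for 24 h at 37°C. Lysates were run on reverse-phase HPLC at A280. Monomer (17.5 min) and dimer (17.75 min) peak areas were compared with a standard curve. Concentration assumed 1 pl per cell; values are means of three determinations.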

[10] = Drug uptake in mouse peritoneal macrophages assessed as total peptide concentration at 50 uM after 24 hrs at 37 degC by HPLC analysis; type: ADME, cell-based; conditions: peritoneal macrophage cell; method in brief: as §5
[11] = tested on: J774.A1; assay: Drug uptake in mouse J774A1 cells at 10 uM after 5 hrs in presence of 100 nM wortmannii PI3K inhibitor by confocal laser microscopy; conditions: j774.a1, 5 h
[12] = tested on: Salmonella typhimurium; assay: Antibacterial activity against 1 MOI Salmonella enterica subsp. enterica serovar Typhimurium infected in mouse peritoneal macrophages assessed as reduction in bacterial growth at 50 uM after 24 hrs; type: functional; parameters: scale not given: the % may be the effect or the level left; method in brief: as §3
[13] = Cytotoxicity against mouse J774A1 cells assessed as live cells at 100 uM by calcein AM assay; type: cell-based, J774.A1; conditions: read-out: Activity; method in brief: as §4
[14] = tested on: J774.A1; assay: Drug uptake in mouse J774A.1 cells assessed as dimer to monomer peptide ratio at 50 uM after 24 hrs at 4 degC by HPLC analysis; conditions: J774A.1, 24 h
[15] = tested on: J774.A1; assay: Drug uptake in mouse J774A1 cells assessed as total peptide concentration at 150 uM after 24 hrs at 37 degC by HPLC analysis; type: ADME, cell-based; conditions: j774.a1, 24 h; method in brief: as §2
[16] = tested on: Salmonella typhimurium; assay: Antibacterial activity against 10 MOI Salmonella enterica subsp. enterica serovar Typhimurium G785 transfected with SOS-inducible beta-galactosidase reporter infected in mouse J774A1 cells assessed as SOS induction at 100 uM after 24 hrs postinfection; type: functional, J774.A1; method in brief: as §1
[17] = tested on: J774.A1; assay: Drug uptake in mouse J774A1 cells assessed as total peptide concentration at 100 uM after 5 hrs at 4 degC by HPLC analysis; type: ADME, cell-based; conditions: j774.a1, 5 h; method in brief: as §2
[18] = tested on: J774.A1; assay: Drug uptake in mouse J774A1 cells at 10 uM after 4 hrs at 4 degC by confocal laser microscopy; type: ADME, cell-based; conditions: j774.a1, 4 h
Method in brief: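 Cells were seeded at 200,000 per chamber-slide well and left to adhere overnight at 37°C. They were then exposed in DMEM to peptide carrying an N-terminal rhodamine label, at 37°C or, where stated, 4°C. Cells were washed three times in PBS, fixed in 4% paraformaldehyde for 30 min, and mounted in antifade. Optical slices near the cell centre were imaged by confocal laser microscopy.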

[19] = tested on: J774.A1; assay: Drug uptake in mouse J774A1 cells assessed as dimer to monomer peptide ratio at 100 uM after 24 hrs at 37 degC by HPLC analysis; type: ADME, cell-based; conditions: j774.a1, 24 h; method in brief: as §2
[20] = tested on: J774.A1; assay: Drug uptake in mouse J774A1 cells assessed as dimer to monomer peptide ratio at 150 uM after 24 hrs at 37 degC by HPLC analysis; type: ADME, cell-based; conditions: j774.a1, 24 h; method in brief: as §2
[21] = Drug uptake in mouse peritoneal macrophages assessed as dimer to monomer peptide ratio at 150 uM after 24 hrs at 37 degC by HPLC analysis; type: ADME, cell-based; conditions: peritoneal macrophage cell; method in brief: as §5
[22] = Cytotoxicity against mouse peritoneal macrophages assessed as live cells at 50 uM by calcein AM assay; type: cell-based, Peritoneal macrophage cell; conditions: read-out: Activity; method in brief: as §4
[23] = Cytotoxicity against mouse peritoneal macrophages assessed as live cells at 150 uM by calcein AM assay; type: cell-based, Peritoneal macrophage cell; conditions: read-out: Activity; method in brief: as §4
[24] = tested on: Salmonella typhimurium; assay: Antibacterial activity against 10 MOI Salmonella enterica subsp. enterica serovar Typhimurium G785 transfected with SOS-inducible beta-galactosidase reporter infected in mouse J774A1 cells assessed as bacterial number at 50 uM after 4 hrs postinfection; type: functional, J774.A1; method in brief: as §1

Compound `N=C(N)NCCC[C@@H](NC(=O)[C@@H](CS)NC(=O)[C@@H](Cc1ccc(O)cc1)NC(=O)[C@@H](Cc1c[nH]c2ccccc12)NC(=O)[C@@H](CCCNC(=N)N)NC(=O)[C@H](N)Cc1c[nH]c2ccccc12)C(=O)O` has an Activity [1] of 3%, a cytotoxicity at 24 h, 100 µM [2] of 17.3% and a Ratio [3] of 2.7. For the same compound, the fold change (FC) [4] was > 100, the Activity [5] was 85.1% and the Activity [6] was 4.3%. The Activity [7] was 28.4%, the Activity [8] was “Dose-dependent effect” and the Drug uptake [9] was 24.8 mM. The Drug uptake [10] was 2.5 mM, the Drug uptake [11] was “Not Active” and the Activity [12] was 34%. It also gave a viability at 100 µM [13] of 58.9%, a Ratio [14] of 7.4 and a Drug uptake [15] of 30.1 mM. For the same compound, the Activity [16] was 16.5%, the Drug uptake [17] was 7.7 mM and the Drug uptake [18] was “Not Active”. The Ratio [19] was 2.9, the Ratio [20] was 12.5 and the Ratio [21] was 11.4. The viability at 50 µM [22] was 94.2%, the viability at 150 µM [23] was 87.9% and the Activity [24] was 57.1%.
